{"source": "ChEMBL document CHEMBL4041461", "about": "“Discovery of 6,7-dihydro-3H-pyrano[4,3-c]isoxazol-3-ones as a new class of pathogen specific anti-leptospiral agents” (Eur J Med Chem, 2017)", "format_in_all_cases": "functional", "key": {"[1]": {"test_system": "Leptospira interrogans serovar Autumnalis", "test": "Antibacterial activity against Leptospira interrogans serovar Autumnalis N2 at 500 ug/mL after 2 hrs by micro dilution assay", "how_it_was_run": "(§1)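 Preliminary screen by broth microdilution against L. interrogans serovar Autumnalis strain N2, each compound at 500, 250, 125, 62.5 and 31.25 µg/mL. Growth at each concentration was scored as resistance (R) or inhibition (I), and the MIC was taken from these scores. Triplicates.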"}, "[2]": {"test_system": "Leptospira interrogans serovar Autumnalis", "test": "Antibacterial activity against Leptospira interrogans serovar Autumnalis N2 at 62.5 ug/mL after 2 hrs by micro dilution assay", "how_it_was_run": "as §1"}, "[3]": {"test_system": "Leptospira interrogans serovar Autumnalis", "test": "Antibacterial activity against Leptospira interrogans serovar Autumnalis N2 at 250 ug/mL after 2 hrs by micro dilution assay", "how_it_was_run": "as §1"}, "[4]": {"test_system": "Leptospira interrogans serovar Autumnalis", "test": "Antibacterial activity against Leptospira interrogans serovar Autumnalis N2 at 31.25 ug/mL after 2 hrs by micro dilution assay", "how_it_was_run": "as §1"}, "[5]": {"test_system": "Leptospira interrogans serovar Autumnalis", "test": "Antibacterial activity against Leptospira interrogans serovar Autumnalis N2 at 125 ug/mL after 2 hrs by micro dilution assay", "how_it_was_run": "as §1"}, "[6]": {"test": "Antibacterial activity against Leptospira interrogans serovar Javanica Poi after 2 hrs by micro dilution assay"}, "[7]": {"test": "Antibacterial activity against Leptospira interrogans serovar Grippotyphosa Moskva V after 2 hrs by micro dilution assay"}, "[8]": {"test": "Antibacterial activity against Leptospira interrogans serovar Pyrogenes Salinem after 2 hrs by micro dilution assay"}, "[9]": {"test": "Antibacterial activity against Leptospira interrogans serovar Australis Ballico after 2 hrs by micro dilution assay"}, "[10]": {"test": "Antibacterial activity against Leptospira interrogans serovar Pomona after 2 hrs by micro dilution assay"}, "[11]": {"test": "Antibacterial activity against Leptospira interrogans serovar Bataviae Swart after 2 hrs by micro dilution assay"}, "[12]": {"test": "Antibacterial activity against Leptospira interrogans serovar Canicola Hond Utrecht IV after 2 hrs by micro dilution assay"}, "[13]": {"test": "Antibacterial activity against Leptospira interrogans serovar Ballum Mus 127 after 2 hrs by micro dilution assay", "details": "Mus 127, 2 h"}, "[14]": {"test": "Antibacterial activity against Leptospira interrogans serovar Icterohaemorrhagiae RGA after 2 hrs by micro dilution assay"}, "[15]": {"test": "(§2) Antibacterial activity against Leptospira interrogans serovar Semaranga after 2 hrs by micro dilution assay"}, "[16]": {"test": "Antibacterial activity against Leptospira interrogans serovar Hebdomadis after 2 hrs by micro dilution assay"}, "[17]": {"test": "Antibacterial activity against Leptospira interrogans serovar Autumnalis N2 after 2 hrs by micro dilution assay", "details": "N2, 2 h"}, "[18]": {"test": "Antibacterial activity against Leptospira interrogans serovar Hardjo Hardjoprajitno after 2 hrs by micro dilution assay"}, "[19]": {"test_system": "Leptospira interrogans", "test": "as §2"}}, "note": "Active and inactive are the calls of the source. No cut-off for these calls is given here."}
{"smiles": "COc1cc(OC)c2c(O)c3c(cc2c1)OC(C)CC3=O", "note": "(centres undefined)", "values": [{"measurement": "Activity", "setting": "[1]", "result": "inactive"}, {"measurement": "Activity", "setting": "[2]", "result": "inactive"}, {"measurement": "Activity", "setting": "[3]", "result": "inactive"}, {"measurement": "Activity", "setting": "[4]", "result": "inactive"}, {"measurement": "Activity", "setting": "[5]", "result": "inactive"}]}
{"smiles": "COc1ccc(C2=C3C(=O)ON=C3CC(C)(C)O2)cc1", "values": [{"measurement": "MIC", "setting": "[6]", "result": 250, "unit": "µg/mL"}, {"measurement": "Activity", "setting": "[1]", "result": "Active"}, {"measurement": "MIC", "setting": "[7]", "result": 250, "unit": "µg/mL"}, {"measurement": "MIC", "setting": "[8]", "result": 250, "unit": "µg/mL"}, {"measurement": "Activity", "setting": "[2]", "result": "inactive"}, {"measurement": "MIC", "setting": "[9]", "result": 125, "unit": "µg/mL"}, {"measurement": "MIC", "setting": "[10]", "result": 250, "unit": "µg/mL"}, {"measurement": "Activity", "setting": "[3]", "result": "Active"}, {"measurement": "Activity", "setting": "[4]", "result": "inactive"}, {"measurement": "MIC", "setting": "[11]", "result": 250, "unit": "µg/mL"}, {"measurement": "MIC", "setting": "[12]", "result": 250, "unit": "µg/mL"}, {"measurement": "MIC", "setting": "[13]", "result": 125, "unit": "µg/mL"}, {"measurement": "Activity", "setting": "[5]", "result": "inactive"}, {"measurement": "MIC", "setting": "[14]", "result": 250, "unit": "µg/mL"}, {"measurement": "MIC", "setting": "[15]", "result": 500, "unit": "µg/mL"}, {"measurement": "MIC", "setting": "[16]", "result": 250, "unit": "µg/mL"}, {"measurement": "MIC", "setting": "[17]", "result": 250, "unit": "µg/mL"}, {"measurement": "MIC", "setting": "[18]", "result": 250, "unit": "µg/mL"}]}
{"smiles": "CC1(C)CC2=NOC(=O)C2=C(c2ccco2)O1", "values": [{"measurement": "Activity", "setting": "[1]", "result": "inactive"}, {"measurement": "Activity", "setting": "[2]", "result": "inactive"}, {"measurement": "Activity", "setting": "[3]", "result": "inactive"}, {"measurement": "Activity", "setting": "[4]", "result": "inactive"}, {"measurement": "Activity", "setting": "[5]", "result": "inactive"}]}
{"smiles": "CC1=C2C(=O)ON=C2CC(C)(C)O1", "values": [{"measurement": "MIC", "setting": "[6]", "result": 500, "unit": "µg/mL"}, {"measurement": "Activity", "setting": "[1]", "result": "Active"}, {"measurement": "MIC", "setting": "[7]", "result": 500, "unit": "µg/mL"}, {"measurement": "MIC", "setting": "[8]", "result": 250, "unit": "µg/mL"}, {"measurement": "Activity", "setting": "[2]", "result": "inactive"}, {"measurement": "MIC", "setting": "[9]", "result": 500, "unit": "µg/mL"}, {"measurement": "MIC", "setting": "[10]", "result": 250, "unit": "µg/mL"}, {"measurement": "Activity", "setting": "[3]", "result": "inactive"}, {"measurement": "Activity", "setting": "[4]", "result": "inactive"}, {"measurement": "MIC", "setting": "[11]", "result": 250, "unit": "µg/mL"}, {"measurement": "MIC", "setting": "[12]", "result": 250, "unit": "µg/mL"}, {"measurement": "MIC", "setting": "[13]", "result": 500, "unit": "µg/mL"}, {"measurement": "Activity", "setting": "[5]", "result": "inactive"}, {"measurement": "MIC", "setting": "[14]", "result": 125, "unit": "µg/mL"}, {"measurement": "MIC", "setting": "[15]", "result": 500, "unit": "µg/mL"}, {"measurement": "MIC", "setting": "[16]", "result": 250, "unit": "µg/mL"}, {"measurement": "MIC", "setting": "[17]", "result": 500, "unit": "µg/mL"}, {"measurement": "MIC", "setting": "[18]", "result": 500, "unit": "µg/mL"}]}
{"smiles": "COc1cc(OC)c2c(O)c3c(cc2c1)OC(C)(C)CC3=O", "values": [{"measurement": "Activity", "setting": "[1]", "result": "inactive"}, {"measurement": "Activity", "setting": "[2]", "result": "inactive"}, {"measurement": "Activity", "setting": "[3]", "result": "inactive"}, {"measurement": "Activity", "setting": "[4]", "result": "inactive"}, {"measurement": "Activity", "setting": "[5]", "result": "inactive"}]}
{"smiles": "COc1cc(OC)cc(C2=C3C(=O)ON=C3CC(C)(C)O2)c1", "values": [{"measurement": "Activity", "setting": "[1]", "result": "inactive"}, {"measurement": "Activity", "setting": "[2]", "result": "inactive"}, {"measurement": "Activity", "setting": "[3]", "result": "inactive"}, {"measurement": "Activity", "setting": "[4]", "result": "inactive"}, {"measurement": "Activity", "setting": "[5]", "result": "inactive"}]}
{"smiles": "CCC1=C2C(=O)ON=C2CC(C)(C)O1", "values": [{"measurement": "MIC", "setting": "[6]", "result": 250, "unit": "µg/mL"}, {"measurement": "Activity", "setting": "[1]", "result": "Active"}, {"measurement": "MIC", "setting": "[7]", "result": 250, "unit": "µg/mL"}, {"measurement": "MIC", "setting": "[8]", "result": 250, "unit": "µg/mL"}, {"measurement": "Activity", "setting": "[2]", "result": "inactive"}, {"measurement": "MIC", "setting": "[9]", "result": 250, "unit": "µg/mL"}, {"measurement": "MIC", "setting": "[10]", "result": 250, "unit": "µg/mL"}, {"measurement": "Activity", "setting": "[3]", "result": "Active"}, {"measurement": "Activity", "setting": "[4]", "result": "inactive"}, {"measurement": "MIC", "setting": "[11]", "result": 125, "unit": "µg/mL"}, {"measurement": "MIC", "setting": "[12]", "result": 250, "unit": "µg/mL"}, {"measurement": "MIC", "setting": "[13]", "result": 250, "unit": "µg/mL"}, {"measurement": "Activity", "setting": "[5]", "result": "inactive"}, {"measurement": "MIC", "setting": "[14]", "result": 250, "unit": "µg/mL"}, {"measurement": "MIC", "setting": "[19]", "result": "inactive"}, {"measurement": "MIC", "setting": "[16]", "result": 125, "unit": "µg/mL"}, {"measurement": "MIC", "setting": "[17]", "result": 250, "unit": "µg/mL"}, {"measurement": "MIC", "setting": "[18]", "result": 250, "unit": "µg/mL"}]}
{"smiles": "CC1(C)CC(O)=C2C(=O)c3ccccc3C=C2O1", "values": [{"measurement": "Activity", "setting": "[1]", "result": "Active"}, {"measurement": "Activity", "setting": "[2]", "result": "inactive"}, {"measurement": "Activity", "setting": "[3]", "result": "Active"}, {"measurement": "Activity", "setting": "[4]", "result": "inactive"}, {"measurement": "Activity", "setting": "[5]", "result": "inactive"}]}
{"smiles": "CC1(C)CC2=NOC(=O)C2=C(c2ccccc2)O1", "values": [{"measurement": "Activity", "setting": "[1]", "result": "inactive"}, {"measurement": "Activity", "setting": "[2]", "result": "inactive"}, {"measurement": "Activity", "setting": "[3]", "result": "inactive"}, {"measurement": "Activity", "setting": "[4]", "result": "inactive"}, {"measurement": "Activity", "setting": "[5]", "result": "inactive"}]}
